These results are taken from ChEMBL document CHEMBL1773055, “A chemotype that inhibits three unrelated pathogenic targets: the botulinum neurotoxin serotype A light chain, P. falciparum malaria, and the Ebola filovirus” (J Med Chem, 2011).

Each structure is given as a SMILES string. Active and inactive are the calls of the source. The rule behind the calls is not given here.

Data set [1] concerns Plasmodium falciparum. Put plainly: Antimalarial activity against Plasmodium falciparum D6. It counts as functional, organism-based.
Data set [2] has as its system Plasmodium falciparum. Put plainly: Antimalarial activity against Plasmodium falciparum W2. It counts as functional, organism-based.
Data set [3] relates to Plasmodium falciparum. Kind of data set: Antimalarial activity against Plasmodium falciparum C235. The class given is functional, organism-based.
Data set [4] relates to Plasmodium falciparum. Kind of data set: Resistance index, ratio of IC50 for Plasmodium falciparum W2 to IC50 for Plasmodium falciparum D6. It counts as functional. Summed up:
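P. falciparum clones D6 (CQ/MFQ-susceptible, Sierra I/UNC), W2 (CQ-resistant, MFQ-susceptible, Indochina I) and TM91C235 (CQ- and MFQ-resistant, South-East Asian) were tested in a modified Desjardins in vitro susceptibility screen, giving IC50 and IC90. Resistance index is IC50 of the resistant strain divided by IC50 against D6 (W2/D6, C235/D6).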

Data set [5] deals with Plasmodium falciparum. Kind of data set: Resistance index, ratio of IC50 for Plasmodium falciparum C235 to IC50 for Plasmodium falciparum D6. The class given is functional.
The target of data set [6] is Botulinum neurotoxin type A (Clostridium botulinum) (UniProt P0DPI0). Put plainly: (§1) Inhibition of clostridium botulinum Botulinum neurotoxin type A light chain at 20 uM. Summed up: (§2)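 Recombinant BoNT/A LC and peptide substrate were incubated in 40 mM HEPES–0.05% Tween pH 7.3 with 0.5 mg/ml BSA and 50 μM excess ZnCl2 at 37°C, with compound at 20 μM. Reactions were quenched with TFA, and substrate hydrolysis was quantified by reverse-phase HPLC peak areas. Percent inhibition was measured in duplicate.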

In data set [7] the target is Botulinum neurotoxin type A (Clostridium botulinum, UniProt P0DPI0). The data set is described as §1. The procedure, abridged: as §2
For a further data set, the system named is RAW264.7. Kind of data set: Cytotoxicity against rat RAW264.7 cells by MTT assay. The class given is cell-based. The note with it: for IC50: Mus musculus, RAW264.7; for IC90: […]. The procedure, abridged:
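RAW 264.7 cells were seeded at 2.5×10^4 per well about 12 h before dosing. They were exposed to 0.29–48 μg/ml compound for 48 h at 37°C, 5% CO2. Viability was read by MTT reduction, with a DMSO control. Runs were in duplicate, and IC50 came from sigmoidal variable-slope dose-response fits.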

A short description of data set [8]: Selectivity index, ratio of IC50 for […] cells to IC50 for Plasmodium falciparum D6. The class given is toxicity, cell-based. The note with it: read-out: Ratio IC50.
Data set [9] in a line: Selectivity index, ratio of IC50 for […] cells to IC50 for Plasmodium falciparum W2. It counts as toxicity, cell-based. The note with it: read-out: Ratio IC50.
Data set [10] in a line: Selectivity index, ratio of IC50 for […] cells to IC50 for Plasmodium falciparum C235. It counts as toxicity, cell-based. The note with it: read-out: Ratio IC50.
Data set [11] is described as follows: Selectivity index, ratio of IC90 for […] cells to IC90 for Plasmodium falciparum D6. The class given is toxicity, cell-based.
Data set [12] in a line: Selectivity index, ratio of IC90 for […] cells to IC90 for Plasmodium falciparum W2. It counts as toxicity, cell-based.
Data set [13] can be described thus: Selectivity index, ratio of IC90 for […] cells to IC90 for Plasmodium falciparum C235. It counts as toxicity, cell-based.
In the next data set the test system is Liver microsomes. Kind of data set: Half life in human liver microsomes. It counts as ADME, Microsome. The procedure, abridged: (§3)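 Compound at 10 μM was incubated with mouse or human liver microsomes (1 mg/mL protein) in 0.1 M sodium phosphate pH 7.4 with an NADPH-regenerating system at 37°C, started by G6PD. Samples were quenched with cold acetonitrile at 0, 10, 30 and 60 min and analysed by LC-MS/MS. Half-life = 0.693/k.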

The test system of another data set is Liver. Put plainly: Half life in mouse liver microsomes. It counts as ADME, Microsome. The procedure, abridged:
as §3

Data set [14] concerns Ebolavirus. Put plainly: Antiviral activity against Zaire ebolavirus expressing enhanced GFP in Vero 76 cells at 20 uM after 48 hrs by standard Plaque assay. Particulars: Orthoebolavirus. The class given is functional.
For data set [15], the system named is Ebolavirus. Put plainly: Antiviral activity against Zaire ebolavirus expressing enhanced GFP in Vero 76 cells after 48 hrs by standard Plaque assay. The class given is functional, cell-based. Particulars: Orthoebolavirus.
For the next data set, the system named is Vero. Put plainly: Cytotoxicity against african green monkey Vero 76 cells at 20 uM. It counts as cell-based. The note with it: chlorocebus sabaeus.
The next data set has as its system Plasmodium berghei. Kind of data set: Antiplasmodial activity against Plasmodium berghei str. ANKA infected in ICR mouse assessed as protection against infection. The class given is functional, organism-based. Summed up: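 ICR mice were dosed orally once daily on days -1, 0 (1–3 h before inoculation) and +1, with compound in 0.5% hydroxyethylcellulose/0.1% Tween 80. On day 0 they received 1.0×10^5 P. berghei ANKA sporozoites IV, taken from Anopheles dirus salivary glands. Giemsa thick/thin tail smears were read on days 4–31. Protection meant no parasitemia within 10 days and negative smears through day 31.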

In another data set the test system is Mus musculus. Kind of data set: Toxicity against ICR mouse at 160 mg/kg, po for 3 consecutive days measured. Also noted: dose 160 mg/kg, route oral. The note with it: in vivo. The class given is organism-based. The procedure, abridged:
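P. berghei (P-line)-infected outbred ICR mice were given compound orally in 0.5% hydroxyethylcellulose/0.1% Tween 80 daily for 3 days. Toxicity was judged from overt physical or behavioural changes, checked twice daily, plus gross necropsy of all mice.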

A short description of data set [16]: Inhibition of beta-hematin formation assessed as drug-hematin ratio for 50% inhibition by BHIA assay. It counts as functional.
A short description of data set [17]: Inhibition of beta-hematin formation. The class given is functional.
Data set [18] is described as follows: Cytotoxicity against human NCI60 cells. The class given is functional.

Botulinum neurotoxin type A (Clostridium botulinum), sequence (P0DPI0 2-448 limits assumed): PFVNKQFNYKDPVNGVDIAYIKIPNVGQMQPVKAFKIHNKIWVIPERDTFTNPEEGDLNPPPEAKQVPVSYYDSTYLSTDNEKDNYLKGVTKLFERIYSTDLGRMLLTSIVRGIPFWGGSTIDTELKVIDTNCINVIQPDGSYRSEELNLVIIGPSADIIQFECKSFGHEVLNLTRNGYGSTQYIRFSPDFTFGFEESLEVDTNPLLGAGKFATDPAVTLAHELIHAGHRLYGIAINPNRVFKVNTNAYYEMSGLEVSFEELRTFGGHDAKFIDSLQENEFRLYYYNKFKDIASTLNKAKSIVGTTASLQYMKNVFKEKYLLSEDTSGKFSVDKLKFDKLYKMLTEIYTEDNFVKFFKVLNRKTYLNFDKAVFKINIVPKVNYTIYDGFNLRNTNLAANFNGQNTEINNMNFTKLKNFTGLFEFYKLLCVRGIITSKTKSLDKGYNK
Botulinum neurotoxin type A, sequence (P0DPI0 2-448 limits assumed): as above

In the case of `Cc1cc(NCCN)c2ccc3c(ccc4c(NCCN)cc(C)nc43)c2n1.Cl`, the IC50 in the data set on Plasmodium falciparum [1] stood at 270 nM; in the data set with Plasmodium falciparum [2], 871 nM; with Plasmodium falciparum [3] it was 1020 nM. Moreover, the figures for the IC90 with Plasmodium falciparum [1], in the data set on Plasmodium falciparum [2] and with Plasmodium falciparum [3] were 355 nM, 1790 nM and 1760 nM, respectively. In addition, the “Ratio IC50” value is given as 3.22 in the data set with Plasmodium falciparum [4] and 3.78 with Plasmodium falciparum [5]. The molecule also displayed an inhibition in [6] of 62.7%. This molecule displayed a Ki in data set [7] of 8700 nM.
As for `CCN(CC)CCNc1cc(C)nc2c1ccc1c2ccc2c(NCCN(CC)CC)cc(C)nc21.Cl`, the IC50 in the data set on Plasmodium falciparum [1] is 6.01 nM; with Plasmodium falciparum [3] it was 3.32 nM; with RAW264.7, 9350 nM; with Ebolavirus [15], 5000 nM. The IC90 in the data set with Plasmodium falciparum [1] was determined as 9.01 nM; with Plasmodium falciparum [2] it was 10.1 nM; in the data set on Plasmodium falciparum [3], 3.79 nM; in the data set with RAW264.7 it was 10700 nM. The results for the “Ratio IC50” value with Plasmodium falciparum [4] and in the data set on Plasmodium falciparum [5] were 0.57 and 0.55, respectively. Besides, the selectivity ratio worked out at 1560 in data set [8]; 2690 in data set [9]; 282 in data set [10]; 1190 in [11]; 1060 in data set [12]; 2830 in data set [13]. Besides, the t1/2 in the data set with Liver microsomes and in the data set on Liver was above 1 h each time. The inhibition at 20 µM in the data set with Ebolavirus [14] came out at 97%. Further, the Activity in the data set on Vero was below 20%; with Mus musculus it was “Non-toxic”. The inhibition in [6] came to 55.4%. Moreover, the outcome in the data set on Plasmodium berghei was inactive.
As to `Cc1cc(NCCN2CCCC2)c2ccc3c(ccc4c(NCCN5CCCC5)cc(C)nc43)c2n1.Cl`, the IC50 was 16.8 nM in the data set on Plasmodium falciparum [1], 8.11 nM with Plasmodium falciparum [2], 25.9 nM in the data set with Plasmodium falciparum [3] and 0.401 equiv in data set [16]. The IC90 is 32.3 nM in the data set on Plasmodium falciparum [1], 28 nM with Plasmodium falciparum [2] and 40.3 nM in the data set with Plasmodium falciparum [3]. The “Ratio IC50” value in the data set on Plasmodium falciparum [4] came out at 0.48; in the data set on Plasmodium falciparum [5], 1.54. Further, the inhibition is 60.3% in data set [6] and “Dose-dependent effect” in data set [17].
For `Cc1cc(NCCN2CCOCC2)c2ccc3c(ccc4c(NCCN5CCOCC5)cc(C)nc43)c2n1.Cl`, the IC50 is 5.93 nM with Plasmodium falciparum [1]; 6.12 nM with Plasmodium falciparum [2]; 9.84 nM in the data set on Plasmodium falciparum [3]; 10200 nM in the data set on RAW264.7; 0.473 equiv in data set [16]. Moreover, the IC90 in the data set with Plasmodium falciparum [1] was found to be 12.6 nM; with Plasmodium falciparum [2] it was 11.5 nM; with Plasmodium falciparum [3] it was 16.5 nM; in the data set on RAW264.7 it was 29900 nM. For the same molecule, the “Ratio IC50” value amounted to 1.03 with Plasmodium falciparum [4] and 1.66 with Plasmodium falciparum [5]. Moreover, the selectivity ratio in [8] came to 1720; in data set [9] it was 1660; in [10], 1030; in data set [11], 2370; in data set [12], 2600; in data set [13], 1820. The t1/2 in the data set with Liver microsomes and in the data set on Liver was above 1 h in each case. For the same molecule, in the data set with Ebolavirus [14], the inhibition at 20 µM is 53%. Also, the inhibition in data set [6] is 39%; in data set [17], “Dose-dependent effect”. The “inhibition (INH)” value in data set [18] was 91%.
On to `Cc1cc(NCCCN2CCOCC2)c2ccc3c(ccc4c(NCCCN5CCOCC5)cc(C)nc43)c2n1.Cl`, for which the IC50 in the data set on Plasmodium falciparum [1] came to 5.23 nM; with Plasmodium falciparum [2] it was 2 nM; in the data set with Plasmodium falciparum [3] it was 8.05 nM; with RAW264.7, 7480 nM; in [16], 0.52 equiv; in the data set on Ebolavirus [15], 2500 nM. Moreover, the IC90 in the data set with Plasmodium falciparum [1] stood at 8.47 nM; in the data set with Plasmodium falciparum [2], 6.38 nM; in the data set with Plasmodium falciparum [3], 17.4 nM; in the data set with RAW264.7, 11000 nM. In addition, the “Ratio IC50” value is recorded as 0.38 in the data set with Plasmodium falciparum [4] and 1.54 with Plasmodium falciparum [5]. Besides, the selectivity ratio was determined as 1430 in data set [8]; 3740 in [9]; 929 in data set [10]; 1300 in data set [11]; 1730 in data set [12]; 635 in data set [13]. Moreover, the values for the t1/2 in the data set with Liver microsomes and in the data set on Liver were 0.667 h and above 1 h, respectively. The inhibition at 20 µM with Ebolavirus [14] is 96%. The Activity with Vero was below 20%. Further, the inhibition in data set [6] was 55.6%; in [17], “Dose-dependent effect”. The “inhibition (INH)” value in [18] is recorded as 92%.
